High-throughput results from PubChem BioAssay.
GSH bead fluor: GSH bead compound fluorescence profile; fluorescence (KMESF) at 10 µM; GSH beads flow cytometry, compound fluorescence 488/530 nm; active compounds read high; hit rate 0.25% among 190,000; AID 1776; in the data active = fluorescence above about 89;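 note: glutathione beads carrying GST-tagged Bcl family fusion proteins plus one bare bead set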
L major viab: reduces viability of Leishmania major promastigotes; resazurin fluorescence viability; inhibition, % at 10 µM; hit rate 9% among 200,000; AID 1063;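 note: promastigotes grown with compound for 44 hours at 28 °C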
ABCG2 inh: blocks JC-1 efflux by human ABCG2 transporter; hit rate 0.1% among 190,000; inhibition, % at 6.6 µM; Q9UNQ0; IgMXP3 cells, flow cytometry;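 active = inhibition above 80%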
Target sequence (Q9UNQ0 whole entry, looked up): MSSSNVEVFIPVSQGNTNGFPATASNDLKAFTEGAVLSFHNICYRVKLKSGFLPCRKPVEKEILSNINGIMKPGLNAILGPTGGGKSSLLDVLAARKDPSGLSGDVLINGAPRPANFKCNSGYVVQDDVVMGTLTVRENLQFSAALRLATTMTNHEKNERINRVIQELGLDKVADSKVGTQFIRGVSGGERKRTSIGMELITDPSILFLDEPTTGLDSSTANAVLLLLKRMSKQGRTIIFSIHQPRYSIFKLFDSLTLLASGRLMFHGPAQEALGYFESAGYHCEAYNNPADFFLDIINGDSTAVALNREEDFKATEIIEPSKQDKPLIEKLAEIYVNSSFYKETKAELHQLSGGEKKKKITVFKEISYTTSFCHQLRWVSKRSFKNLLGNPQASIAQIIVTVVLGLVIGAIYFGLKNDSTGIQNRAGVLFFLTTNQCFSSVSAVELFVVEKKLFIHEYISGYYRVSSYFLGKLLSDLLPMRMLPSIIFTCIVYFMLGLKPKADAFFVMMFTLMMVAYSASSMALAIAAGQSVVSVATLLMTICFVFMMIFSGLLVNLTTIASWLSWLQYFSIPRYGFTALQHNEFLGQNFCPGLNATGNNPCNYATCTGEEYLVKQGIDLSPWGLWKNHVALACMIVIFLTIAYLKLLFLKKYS
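Times: 10 min at 25 °C | Test system: Two drug-resistant human cell lines, ABCG2 and ABCB1 | Quantity: 3 million cells/mL final, two lines in 1:1 ratio | Signal: Flow cytometry, 530 nm JC-1 signal | Dosing: Compound at 6.6 µM | Controls: Nicardipine and DMSO wells | Reagent: JC-1 as fluorescent efflux pump substrate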
PKD1 kinase inh: blocks activity of human protein kinase D1 | AID 797 | PKD1 kinase fluorescence polarization assay | hit rate 0.056% among 200,000 | Q15139 | inhibition, % (test concentration not listed)
Avidin fluor: compound fluoresces at 488/530 nm on avidin beads; compound fluorescence 488/530 nm, flow cytometry; active compounds read high; fluorescence (KMESF) at 10 µM; hit rate 0.38% among 220,000; in the data active = fluorescence above about 47
ABCB1 inh: blocks JC-1 efflux by human ABCB1 transporter | P08183 | CCRF-Adr cells, flow cytometry | inhibition, % at 6.6 µM | hit rate 0.067% among 190,000; in the data active = inhibition above about 40%;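 note: higher value means more JC-1 retained so stronger ABCB1 efflux block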
Numbers stand for hits; 0 = inactive; - = no result given. This is one part of a sample in which hits are shown more often than they occur. Cut-off read from the data, not from the text of the source, unless noted: active = inhibition above about 50%; inactive = the rest.

SMILES | GSH bead fluor | L major viab | ABCG2 inh | PKD1 kinase inh | Avidin fluor | ABCB1 inh
Cc1cccc(CCN=c2c([N+](=O)[O-])nn(-c3ccccc3)n2O)c1 | 0 | 61.9 | 0 | 0 | 0 | 0
Fc1ccc(-c2n[nH]c(=S)c3ccccc23)cc1 | 0 | 0 | 0 | 0 | 0 | 0
O=C(Oc1cc(-c2ccccc2)no1)c1ccc(Cl)cc1 | 0 | 0 | 0 | 0 | 0 | 0
Cc1ncc([N+](=O)[O-])n1Cc1cccc(F)c1 | 0 | 85 | 0 | 0 | 0 | 0
CCOC(=O)c1cc2c(=O)n3ccccc3nc2n(Cc2ccccc2)c1=N | 0 | 0 | 0 | 0 | 0 | 0
CCN(CC)CC(O)COc1ccc2c(c1)c(C(C)=O)c(C)n2-c1ccccc1 (configuration not stated) | 0 | 100.2 | 0 | 0 | 0 | 0
C/C(CC(=O)Nc1ccc(Cl)c(Cl)c1)=N\NC(N)=S | 0 | 62 | 0 | 0 | 0 | 0
Cc1cc(C(=O)CCl)c(C)n1-c1c(C)n(C)n(-c2ccccc2)c1=O | 0 | 66.6 | 0 | 0 | 0 | 0
O=S(=O)(c1cccc(Cl)c1Cl)N1CCCCC1 | 0 | 0 | 0 | 0 | 0 | 0
O=c1c2ccccc2ncn1CCCOc1ccccc1[N+](=O)[O-] | 0 | 0 | 0 | 0 | 0 | 0
Clc1cc(Cl)cc(C2=NCCC(c3ccccc3)O2)c1 (configuration not stated) | 0 | 0 | 0 | 0 | 0 | 0
CCOC(=O)/C=C/COc1ccccc1[N+](=O)[O-] | 0 | 0 | 0 | 0 | 0 | 0
CNC(=O)c1ccsc1NC(=O)c1coc2ccccc2c1=O | 0 | 0 | 0 | 0 | 0 | 0
Cc1ccc(C)c(-n2nnnc2Sc2nnnn2-c2ccccc2)c1 | 0 | 98 | 0 | 0 | 0 | 0
CC(C)(C)CC(C)(C)c1ccc(O)c(CN2CCN(CCC#N)CC2)c1 | 0 | 97 | 0 | 0 | 0 | 0
COCCSc1ccccc1C(=O)N1CCc2ccccc2C1 | 0 | 0 | 0 | 0 | 0 | 0
CN1C(=O)C2(c3ccccc31)c1c(oc3ccccc3c1=O)C(=O)N2CCO (configuration not stated) | - | - | - | - | 0 | -
C=C(C)CC(c1ccccc1)N(C(C)=O)c1ccco1 (configuration not stated) | 0 | 0 | 0 | 0 | 0 | 0
Cn1cnnc1Sc1ccc(/C=C/C(=O)c2ccc(O)cc2)cc1[N+](=O)[O-] | 0 | 100 | 0 | 0 | 0 | 0
CSc1nc(Oc2ccc(C)cc2)cc(C(F)(F)F)n1 | 0 | 0 | 0 | 0 | 0 | 0
C=C(C)CSc1[nH]c(=O)cc(C)c1C#N | 0 | 0 | 0 | 0 | 0 | 0
CCN(CC)CCNCC(O)(c1ccc(Cl)cc1)c1ccc(Cl)cc1 | 0 | 71.6 | 0 | 0 | 0 | 0
Cc1cccc(NC(=O)C2(C)CC3c4ccccc4C2c2ccccc23)c1C (configuration not stated) | 0 | 71 | 0 | 0 | 0 | 0
Cc1cc(=O)oc2cc(Oc3ncccc3[N+](=O)[O-])ccc12 | 0 | 0 | 0 | 0 | 0 | 0
Cc1cccc(CCNC(=O)C2CCN(S(=O)(=O)c3c(C)nn(C)c3C)CC2)c1 | 0 | 0 | 0 | 0 | 0 | 0
SMILES | GSH bead fluor | L major viab | ABCG2 inh | PKD1 kinase inh | Avidin fluor | ABCB1 inh
COc1ccc(-c2nnc(Nc3ccc(OC)c(C(=O)N4CCCCC4)c3)c3ccccc23)cc1 | 0 | 53 | 0 | 0 | 0 | 0
Cc1ccc(NC(=O)CSc2ncc3ccccn23)cc1C | 0 | 0 | 0 | 0 | 0 | 0
C#CCNC(=O)C1=C[C@H](c2csc3ccccc23)C[C@H](OCCCCO)O1 | 0 | 0 | 0 | 0 | 0 | 0
O=C(CCNC(=O)Cn1ccc2ccccc2c1=O)NCCc1ccc(Cl)cc1 | 0 | 55.3 | 0 | 0 | 0 | 0
CCOc1ccc(/C=C/C(=O)CCC(=O)O)cc1 | 0 | 0 | 0 | 0 | 0 | 0
O=C(CCCOc1ccc(Cl)cc1Cl)Nc1ccncc1 | 0 | 99 | 0 | 0 | - | 0
COc1ccc2[nH]c(=O)c(CN(C(=O)c3cccnc3)c3ccccc3)cc2c1 | 0 | 0 | 0 | 0 | 0 | 0
COc1ccccc1NC(=O)Nc1ccc(Cl)c(S(=O)(=O)Nc2ccccc2OC)c1 | 0 | 99 | 0 | 0 | 0 | 0
Cc1cccc(C)c1NC1=NCCCCC1 | 0 | 0 | 0 | 0 | 0 | 0
CN1CCN(c2ccc([N+](=O)[O-])c(-n3nc(-c4ccccc4)c4ccccc4c3=O)c2)CC1 | 0 | 99.3 | 0 | 0 | 0 | 0
S=C(NCc1cccnc1)NCc1cccnc1 | 0 | 0 | 0 | 0 | 0 | 0
O=C(CCc1nc2ccccc2[nH]c1=O)N/N=C/c1ccccc1 | 0 | 0 | 0 | 0 | 0 | 0
CC(O)(C#CCN1CCCCC1)c1ccccc1 (configuration not stated) | 0 | 0 | 0 | 0 | 0 | 0
Cc1cc(C)c(S(=O)(=O)N2CCN(CCN3C(=O)c4cccc5cccc(c45)C3=O)CC2)cc1[N+](=O)[O-] | 0 | 52.6 | 0 | 0 | 0 | 0
CCCCNC(=O)COC(=O)c1ccc(NS(=O)(=O)c2ccc3c(c2)OCCO3)cc1 | 0 | 0 | 0 | 0 | 0 | 0
O=C(Nc1ccc(S(=O)(=O)C(F)F)cc1)c1cccc(S(=O)(=O)N2CCOCC2)c1 | 0 | 0 | 0 | 0 | 0 | 0
O=C(CN(C(=O)c1cccc([N+](=O)[O-])c1)C1CCCCC1)Nc1ccc(Cl)c([N+](=O)[O-])c1 | 0 | 70.2 | 0 | 0 | 0 | 0
O=S(=O)(c1cccc2cccnc12)N1CCN(Cc2ccccc2)CC1 | 0 | 0 | 0 | 0 | 0 | 0
CCOC(=O)c1c(-n2c(C)cc(C=O)c2C)sc2c1CCCC2 | 0 | 96 | 0 | 0 | 0 | 0
O=C1NCCc2c1[nH]c1ccc([N+](=O)[O-])cc21 | 0 | 0 | 0 | 0 | 0 | 0
CC1CCc2c(C(=O)Nc3ccc(OC(F)(F)F)cc3)csc2C1 (configuration not stated) | 0 | 0 | 0 | 0 | 0 | 0
N#CC1=C(N)N(c2ccccc2)C2=C(C(=O)CCC2)C1c1ccsc1 (configuration not stated) | 0 | 55.4 | 0 | 0 | 0 | 0
CCCCC(c1nnnn1CC1CCCO1)N1CCN(c2cccc(C)c2C)CC1 (configuration not stated) | 0 | 55.9 | 0 | 0 | 0 | 0
O=C(N/N=C/c1ccc([N+](=O)[O-])s1)C(O)c1ccccc1 (configuration not stated) | 0 | 100.5 | 0 | 0 | 0 | 0
CSC(=S)N/N=C(\C)c1ccccc1 | 0 | 100 | 0 | 0 | 0 | 0
Oc1c(CN2CCOCC2)cc(-c2ccccc2)cc1CN1CCOCC1 | 0 | 0 | 0 | 0 | 0 | 0
COc1cccc(CC2(CO)CCCN(Cc3cnn(-c4ccccc4)c3)C2)c1 (configuration not stated) | 0 | 90 | 0 | 0 | 0 | 0
